These results are taken from ChEMBL document CHEMBL3259746, “Identification of [1,2,3]triazolo[4,5-d]pyrimidin-7(6H)-ones as novel inhibitors of Chikungunya virus replication” (J Med Chem, 2014).

A short description of series [1]: Cytotoxicity against non-infected African green monkey Vero cells after 7 days by MTS/PMS method. To be noted: chlorocebus sabaeus. Type of series: cell-based.
For series [2], the system named is Chikungunya virus. The series can be described thus: Antiviral activity against Chikungunya virus Indian Ocean strain 899 infected in African green monkey Vero cells assessed as inhibition of virus-induced cytopathic effect after 7 days by MTS/PMS method. In kind it is functional, cell-based. The note with it: Indian Ocean strain 899, Vero, 168 h.
Series [3] has as its system Chikungunya virus. Kind of series: Antiviral activity against Chikungunya virus LR2006-OPY1 infected in African green monkey Vero E6 cells assessed as reduction in virus yield after 2 days by real time RT-PCR analysis. Type of series: functional, cell-based. To be noted: 48 h.
The subject of series [4] is Chikungunya virus. The series can be described thus: Antiviral activity against Chikungunya virus Congo 95 infected in African green monkey Vero E6 cells assessed as reduction in virus yield after 2 days by real time RT-PCR analysis. Type of series: functional, cell-based. To be noted: Congo 95, Vero, 48 h.
In series [5] the test system is Chikungunya virus. The series can be described thus: Antiviral activity against Chikungunya virus St. Martin infected in African green monkey Vero E6 cells assessed as reduction in virus yield after 2 days by real time RT-PCR analysis. In kind it is functional, cell-based. The note with it: 48 h.
The next series deals with Sindbis virus. The series can be described thus: Antiviral activity against Sindbis virus HRsp infected in African green monkey Vero E6 cells assessed as reduction in virus yield after 2 days by real time RT-PCR analysis. Type of series: functional, organism-based. To be noted: 48 h.
Another series has as its system Semliki Forest virus. Kind of series: Antiviral activity against Semliki forest virus Vietnam infected in African green monkey Vero E6 cells assessed as reduction in virus yield after 2 days by real time RT-PCR analysis. Type of series: functional, organism-based. The note with it: 48 h.
The subject of series [6] is Chikungunya virus. The series can be described thus: Antiviral activity against Chikungunya virus Venturini infected in African green monkey Vero E6 cells assessed as reduction in virus yield after 2 days by real time RT-PCR analysis. The note with it: 48 h. Type of series: functional, cell-based.
A short description of series [7]: Cytotoxicity against non-infected African green monkey Vero E6 cells up to 300 uM after 2 days. In kind it is cell-based. The note with it: chlorocebus sabaeus, 48 h. In outline: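 Uninfected Vero E6 cells were tested up to 300 μM under the same settings as the 2-day virus-yield assay: 5 × 10⁴ cells/well, 2.5% FCS medium, and 2-fold dilutions in triplicate.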

The nature of series [8]: Selectivity index, ratio of CC50 for African green monkey Vero cells to EC50 for Chikungunya virus Indian Ocean strain 899 infected in African green monkey Vero cells. In kind it is toxicity, cell-based. To be noted: read-out: Ratio CC50/EC50.

SMILES strings stand for the structures. Bounds are passed on as bounds.

Molecule `CC(=O)c1cccc(-n2nnc3c(=O)n(C)c(C)nc32)c1` returned a CC50 at 168 h in series [1] of over 706 µM. In addition, in the series on Chikungunya virus [2], the EC50 is over 441 µM and the EC90 is over 441 µM.

Take `CC(=O)c1cccc(-n2nnc3c(=O)[nH]c(C)nc32)c1`: in series [1], the CC50 at 168 h was over 743 µM. The EC50 is 25 µM in the series on Chikungunya virus [3]; 6.4 µM in the series on Chikungunya virus [4]; 24 µM in the series on Chikungunya virus [5]; over 464 µM with Sindbis virus; over 464 µM in the series with Semliki Forest virus; 19 µM in the series with Chikungunya virus [2]. Further, in the series on Chikungunya virus [6], the EC50 was found to be 26 µM. Also, the EC90 in the series with Chikungunya virus [2] came to 38 µM. The Activity entry in [7] is listed as “Non-toxic”.

In turn, `CC(=O)c1cccc(-n2nnc3c(N)nc(C)nc32)c1` displayed a CC50 at 168 h in series [1] of over 746 µM. Further, in the series on Chikungunya virus [2], the EC50 is 225 µM and the EC90 came to 309 µM.

In series [1], `CNc1nc(C)nc2c1nnn2-c1cccc(C(C)=O)c1` had a CC50 at 168 h of 514 µM. For the same molecule, in the series on Chikungunya virus [2], the EC50 is over 443 µM and the EC90 is over 443 µM.

`COc1nc(C)nc2c1nnn2-c1cccc(C(C)=O)c1` registered a CC50 at 168 h in series [1] of 495 µM. Further, in the series on Chikungunya virus [2], the EC50 was over 441 µM and the EC90 is over 441 µM.

`CC(=O)c1cccc(-n2cnc3c(=O)[nH]c(C)nc32)c1` yielded a CC50 at 168 h in [1] of 491 µM. In the series on Chikungunya virus [2], the EC50 turned out to be 127 µM and the EC90 came out at 161 µM.

`CC(=O)c1cccc(-n2c(C)nc3c(=O)[nH]c(C)nc32)c1` returned a CC50 at 168 h in series [1] of over 703 µM. In addition, in the series with Chikungunya virus [2], the EC50 is over 440 µM and the EC90 was over 440 µM.

Regarding `COc1ccccc1-n1nnc2c(=O)[nH]c(C)nc21`, the CC50 at 168 h in series [1] is over 777 µM. In addition, in the series with Chikungunya virus [2], the EC50 is 348 µM and the EC90 worked out at 460 µM.

`COc1cccc(-n2nnc3c(=O)[nH]c(C)nc32)c1` gave a CC50 at 168 h in [1] of over 777 µM. In the series on Chikungunya virus [2], the EC50 came out at 28 µM and the EC90 worked out at 179 µM.

In the case of `Cc1nc2c(nnn2-c2cccc(Cl)c2)c(=O)[nH]1`, the CC50 at 168 h in [1] is over 764 µM. In addition, in the series on Chikungunya virus [2], the EC50 was 32 µM and the EC90 came out at 235 µM.

For the molecule `Cc1nc2c(nnn2-c2cccc(C(=O)c3ccccc3)c2)c(=O)[nH]1`, the CC50 at 168 h in series [1] was over 604 µM. In the series on Chikungunya virus [2], the half-maximal effective concentration (EC50) amounted to 23 µM and the EC90 is 47 µM.

Molecule `Cc1nc2c(nnn2-c2cccc(OC(C)C)c2)c(=O)[nH]1` showed a CC50 at 168 h in series [1] of over 704 µM. Further, in the series on Chikungunya virus [2], the EC50 was determined as 12 µM and the 90% effect concentration (EC90) stood at 156 µM.

In turn, `CC(=O)Nc1cccc(-n2nnc3c(=O)[nH]c(C)nc32)c1` yielded a CC50 at 168 h in series [1] of 206 µM. In the series on Chikungunya virus [2], the EC50 came to 318 µM and the EC90 was 425 µM.

In [1], `Cc1nc2c(nnn2-c2cccc(N(C)C)c2)c(=O)[nH]1` had a CC50 at 168 h of 538 µM. Also, in the series with Chikungunya virus [2], the EC50 is over 370 µM and the EC90 is over 370 µM.

Turning to `Cc1nc2c(nnn2-c2cccc(C#N)c2)c(=O)[nH]1`, in series [1], the CC50 at 168 h is over 793 µM. Moreover, in the series with Chikungunya virus [2], the EC50 was found to be 131 µM and the EC90 was determined as 187 µM.

As to `CC(=O)c1cccc(-n2nnc3c(=O)[nH]cnc32)c1`, in series [1], the CC50 at 168 h was over 784 µM. Moreover, in the series on Chikungunya virus [2], the EC50 is over 490 µM and the EC90 is over 490 µM.

As to `CC(=O)c1ccc(-n2nnc3c(=O)[nH]c(C)nc32)cc1`, the CC50 at 168 h in [1] is over 743 µM. Also, in the series with Chikungunya virus [2], the EC50 is 326 µM and the EC90 is over 743 µM.

`CCCOc1ccc(-n2nnc3c(=O)[nH]c(C)nc32)cc1` gave a CC50 at 168 h in series [1] of 594 µM. Besides, in the series with Chikungunya virus [2], the EC50 turned out to be 169 µM and the EC90 is over 701 µM.

The molecule `Cc1nc2c(nnn2-c2ccc3c(c2)OCO3)c(=O)[nH]1` displayed a CC50 at 168 h in series [1] of over 737 µM. Besides, in the series on Chikungunya virus [2], the EC50 was over 461 µM and the EC90 was over 461 µM.

Take `CCOC(=O)c1cccc(-n2nnc3c(=O)[nH]c(C)nc32)c1`: it took 322 µM to reach half-maximal cytotoxicity in series [1] (CC50 at 168 h). For the same molecule, in the series on Chikungunya virus [2], the EC50 is 202 µM and the EC90 stood at 331 µM.

As for `Cc1nc2c(nnn2-c2cccc(C(=O)O)c2)c(=O)[nH]1`, in series [1], the CC50 at 168 h is over 638 µM. Besides, in the series with Chikungunya virus [2], the EC50 was over 399 µM and the concentration for an effect of 90% (EC90) is over 399 µM.

The molecule `CC(C)Oc1cccc(-n2nnc3c(=O)[nH]c(C(F)(F)F)nc32)c1` returned a CC50 at 168 h in series [1] of 104 µM. Moreover, in the series with Chikungunya virus [2], the EC50 came out at 68 µM and the EC90 was over 147 µM.

In series [1], `CCc1nc2c(nnn2-c2cccc(OC(C)C)c2)c(=O)[nH]1` came in with a CC50 at 168 h of over 668 µM. Moreover, the EC50 in the series on Chikungunya virus [3] was 2.6 µM; with Chikungunya virus [4], 0.75 µM; in the series on Chikungunya virus [5], 2.9 µM; in the series with Sindbis virus, 69 µM; in the series with Semliki Forest virus, 219 µM; with Chikungunya virus [2] it was 3 µM. Also, in the series on Chikungunya virus [6], the EC50 was found to be 1.4 µM. For the same molecule, the selectivity ratio in series [8] is over 222. In addition, in the series with Chikungunya virus [2], the concentration for an effect of 90% (EC90) is 18 µM. Besides, in [7], the Activity result was “Non-toxic”.

In turn, `CC(C)Oc1cccc(-n2nnc3c(=O)[nH]c(CC#N)nc32)c1` had a CC50 at 168 h in [1] of 215 µM. In the series on Chikungunya virus [2], the EC50 is 115 µM and the EC90 came out at 137 µM.

In turn, `CCCc1nc2c(nnn2-c2cccc(OC(C)C)c2)c(=O)[nH]1` registered a CC50 at 168 h in series [1] of over 638 µM. In the series on Chikungunya virus [2], the EC50 was over 399 µM and the EC90 is over 399 µM.

In [1], `CC(C)Oc1cccc(-n2nnc3c(=O)[nH]c(C(C)C)nc32)c1` registered a CC50 at 168 h of over 638 µM. For the same molecule, in the series on Chikungunya virus [2], the EC50 was 280 µM and the EC90 was over 638 µM.

Turning to `CC(C)Oc1cccc(-n2nnc3c(=O)[nH]c(-c4ccccc4)nc32)c1`, in [1], the midpoint of cytotoxicity, the CC50 at 168 h, lay at 277 µM. Moreover, in the series with Chikungunya virus [2], the EC50 turned out to be 204 µM and the EC90 was over 360 µM.

`CC(C)Oc1cccc(-n2nnc3c(=O)[nH]c(-c4ccncc4)nc32)c1` had a CC50 at 168 h in series [1] of 82 µM. In the series on Chikungunya virus [2], the EC50 came out at 75 µM and the EC90 was over 144 µM.

In series [1], `CC(C)Oc1cccc(-n2nnc3c(=O)[nH]c(=O)[nH]c32)c1` had a CC50 at 168 h of over 696 µM. Besides, in the series on Chikungunya virus [2], the EC50 is over 435 µM and the EC90 was over 435 µM.

Turning to `Cc1nc2c(nnn2Cc2cccc(OC(C)C)c2)c(=O)[nH]1`, the CC50 at 168 h in [1] was over 872 µM. Further, in the series on Chikungunya virus [2], the EC50 was 167 µM and the EC90 was 232 µM.

`CC(=O)c1cccc(-n2nnc3c(Cl)nc(C)nc32)c1` registered a CC50 at 168 h in [1] of over 174 µM. In addition, in the series on Chikungunya virus [2], the EC50 is over 174 µM and the EC90 was over 174 µM.

Turning to `CCN(CC)CCCC(C)Nc1ccnc2cc(Cl)ccc12` (centres undefined) [CHLOROQUINE], in the series on Chikungunya virus [2], the EC90 was determined as 21 µM.
